Data set [1] has as its system Plasmodium falciparum. Put plainly: Antimalarial activity against Plasmodium falciparum D6. The data set is classed as functional, organism-based.
The test system of data set [2] is Vero. Put plainly: Cytotoxicity against african green monkey Vero cells at 4.76 ug/mL. The data set is classed as cell-based. Particulars: chlorocebus sabaeus. In a few lines: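 Vero (African green monkey kidney) cells exposed to compound at 4.76 µg/mL to assess cytotoxicity.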
Data set [3] is described as follows: Selectivity index, ratio of IC50 for african green monkey (Cercopithecus aethiops) Vero cells to IC50 for Plasmodium falciparum D6. The data set is classed as toxicity, cell-based. Particulars: read-out: Selectivity Index.
Data set [4] addresses T1, 5-hydroxytryptamine receptor 2A (Homo sapiens, UniProt P28223). Put plainly: Displacement of [3H]methylspiperone form human cloned 5HT2A receptor expressed in african green monkey COS7 cells at 30 uM by scintillation spectroscopy. The data set is classed as cell-based. Particulars: cos-7. In a few lines: (§1)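 Single-point competition on transfected COS-7 membranes (human 5-HT2A with [3H]methylspiperone; 5-HT2C with [3H]mesulergine), 50 mM Tris pH 7.4, 2 h at 25 °C; 10 µM mianserin defines nonspecific binding; filter-bound radioactivity counted by scintillation. DMSO stock 10 mM, diluted at least 1:100 in assay.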

For data set [5], the target named is T2, 5-hydroxytryptamine receptor 2C (Homo sapiens, UniProt P28335).
T2 sequence (P28335 whole entry): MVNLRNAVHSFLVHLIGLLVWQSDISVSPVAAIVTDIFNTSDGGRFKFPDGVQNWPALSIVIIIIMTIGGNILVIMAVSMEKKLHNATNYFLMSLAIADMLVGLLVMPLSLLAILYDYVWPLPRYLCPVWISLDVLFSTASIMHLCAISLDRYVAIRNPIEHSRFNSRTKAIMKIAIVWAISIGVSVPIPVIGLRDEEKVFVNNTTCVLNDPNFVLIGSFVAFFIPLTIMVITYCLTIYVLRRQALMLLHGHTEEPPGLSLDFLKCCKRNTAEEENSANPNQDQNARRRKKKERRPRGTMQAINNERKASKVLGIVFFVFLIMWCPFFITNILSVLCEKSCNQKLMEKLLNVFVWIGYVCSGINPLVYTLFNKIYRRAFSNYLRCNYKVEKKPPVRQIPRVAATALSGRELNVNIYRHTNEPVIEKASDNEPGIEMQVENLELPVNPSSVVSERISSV
Briefly: Displacement of [3H]mesulergine form human cloned 5HT2C receptor expressed in african green monkey COS7 cells at 30 uM by scintillation spectroscopy. It counts as cell-based. The settings on record: cos-7. In a few lines: as §1
A general note: In a radioligand displacement assay an active substance lowers the binding of a labelled ligand.

The species named for data set [6] is Homo sapiens. Put plainly: Displacement of [3H]methylspiperone form human cloned dopamine 4.2 receptor.
Data set [7] concerns Mycobacterium tuberculosis. Briefly: Antitubercular activity against Mycobacterium tuberculosis H37Rv at 6.25 ug/mL. The data set is classed as functional.
For data set [8], the target named is T1, 5-hydroxytryptamine receptor 2A. Put plainly: Displacement of [3H]methylspiperone form human cloned 5HT2A receptor expressed in african green monkey COS7 cells by scintillation spectroscopy. The data set is classed as cell-based, COS-7. In a few lines: (§2)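 Transiently CaPO4-transfected COS-7 membranes carrying human 5-HT2A ([3H]methylspiperone) or 5-HT2C ([3H]mesulergine); equilibrium competition in 50 mM Tris pH 7.4, 2 h at 25 °C; nonspecific binding with 10 µM mianserin; filtration on PEI-treated GF/C, scintillation counting. Compounds from 10 mM DMSO stock diluted ≥1:100. Triplicate points, three experiments; Ki via Cheng-Prusoff, geometric means.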

Data set [9] has as its target T2, 5-hydroxytryptamine receptor 2C. Put plainly: Displacement of [3H]mesulergine form human cloned 5HT2C receptor expressed in african green monkey COS7 cells by scintillation spectroscopy. It counts as cell-based, COS-7. The procedure, abridged:
as §2

Data set [10] concerns Mycobacterium tuberculosis. Briefly: Antitubercular activity against Mycobacterium tuberculosis H37Rv. It counts as functional. The settings on record: for MIC: Mycobacterium tuberculosis, H37Rv.
The target in data set [11] is T3, Plasmepsin II (Plasmodium falciparum, UniProt P46925). Briefly: Inhibition of Plasmodium falciparum plasmepsin-2 by FRET assay.
T3 sequence (P46925 whole entry): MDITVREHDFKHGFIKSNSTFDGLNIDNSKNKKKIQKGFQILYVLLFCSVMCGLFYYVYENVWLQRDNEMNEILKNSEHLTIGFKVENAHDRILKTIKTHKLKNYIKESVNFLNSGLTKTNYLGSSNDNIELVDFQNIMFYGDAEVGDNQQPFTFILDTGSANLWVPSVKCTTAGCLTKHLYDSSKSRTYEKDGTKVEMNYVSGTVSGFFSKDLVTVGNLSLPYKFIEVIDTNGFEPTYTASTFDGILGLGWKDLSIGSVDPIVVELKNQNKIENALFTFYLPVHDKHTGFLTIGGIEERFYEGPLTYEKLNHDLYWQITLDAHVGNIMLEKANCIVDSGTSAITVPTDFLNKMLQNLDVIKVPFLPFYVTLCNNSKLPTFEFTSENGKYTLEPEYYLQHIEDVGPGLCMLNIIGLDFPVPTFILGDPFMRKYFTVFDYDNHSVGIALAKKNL
Data set [12] concerns the target T3, Plasmepsin II. Put plainly: Inhibition of Plasmodium falciparum plasmepsin-2 by fluorescence polarization assay. Background: Fluorescence polarisation rises when a labelled molecule tumbles more slowly, as on binding a larger partner.
Setting [13] is: Plasmodium falciparum, D6, read-out: IC50.

Converted amounts (≈) assume the structure as drawn. The source made the active and inactive calls.

T1 sequence (P28223 whole entry): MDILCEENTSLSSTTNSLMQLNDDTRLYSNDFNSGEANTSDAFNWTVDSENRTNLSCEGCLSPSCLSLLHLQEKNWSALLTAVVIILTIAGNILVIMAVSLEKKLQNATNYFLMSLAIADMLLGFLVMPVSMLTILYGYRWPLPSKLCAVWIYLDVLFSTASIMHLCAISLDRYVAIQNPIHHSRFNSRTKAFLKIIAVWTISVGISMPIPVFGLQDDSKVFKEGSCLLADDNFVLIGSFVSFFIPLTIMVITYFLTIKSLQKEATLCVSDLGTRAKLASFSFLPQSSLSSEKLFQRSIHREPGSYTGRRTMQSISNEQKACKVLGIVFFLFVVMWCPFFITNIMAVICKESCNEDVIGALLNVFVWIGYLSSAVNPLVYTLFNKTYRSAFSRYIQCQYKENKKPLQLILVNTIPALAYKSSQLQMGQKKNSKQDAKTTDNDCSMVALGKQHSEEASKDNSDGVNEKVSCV

As for `O=C1C(=O)c2[nH]cc3c2C(=C1Br)NCC3` [MAKALUVAMINE O], in data set [1] (setting [13]), the half-inhibitory concentration (IC50) – broadly, the midpoint of a concentration-inhibition curve – is 0.94 µg/mL (≈ 3.52 µM). The Activity entry in data set [2] is listed as “Non-toxic”. Moreover, the selectivity ratio in data set [3] was more than 5.1. Besides, the Ki result in data set [4] and in data set [5] was “Not Active” in each case. In [6], the outcome was inactive.
As to `CC(=O)Oc1ccc2c(c1)C[C@]1(C)[C@@H](C)CC[C@H]3C(C)(C)CCC[C@]31O2` [AUREOL ACETATE], the half-maximal inhibitory concentration (IC50) result in data set [1] is listed as “Not Active”. The Activity entry in data set [2] is on record as “Non-toxic”. For the same molecule, the inhibition (in general, the relative decrease from the control value, in per cent) at 6.25 µg/mL in [7] was 34%. Moreover, the result in data set [6] was inactive.
As to `C/N=C1\N(C)C(=O)/C(=C\c2c[nH]c3ccccc23)N1C` [METHYLAPLYSINOPSIN], the 50% inhibitory concentration (IC50) result in data set [1] is reported as “Not Active”. The Activity result in [2] is “Non-toxic”. Besides, the Ki entry in [4] and in data set [5] was “Not Active” in each case. For the same molecule, the result in data set [6] was inactive.
Consider `COc1ccc2c(c1)C[C@]1(C)[C@@H](C)CC[C@H]3C(C)(C)CCC[C@]31O2`, for which the IC50 result in data set [1] is listed as “Not Active”. Further, in data set [2], the Activity result is “Non-toxic”. The same molecule showed an inhibition at 6.25 µg/mL in data set [7] of 53%. Also, the outcome in data set [6] was inactive.
For `C/N=C1\NC(=O)/C(=C\c2c[nH]c3ccccc23)N1C` [ISOPLYSIN A], the IC50 in data set [1] (setting [13]) is 0.97 µg/mL (≈ 3.81 µM). Besides, the Activity result in data set [2] is “Non-toxic”. In addition, in [3], the selectivity ratio is more than 4.9. Moreover, the Ki entry in [4] and in [5] was “Not Active” each time. Moreover, in [6], the outcome was inactive.
Turning to `C[C@H]1CC[C@H]2C(C)(C)CCC[C@]23Oc2ccc(O)c(Cl)c2C[C@]13C`, the IC50 in data set [1] (setting [13]) came out at 3.4 µg/mL (≈ 9.74 µM). The Activity result in [2] is “Non-toxic”. In addition, the selectivity ratio in [3] was more than 1.4. Moreover, in data set [7], the inhibition at 6.25 µg/mL was found to be 38%. The outcome in [6] was inactive.
Regarding `CN1C(=N)N(C)/C(=C/c2c[nH]c3cc(Br)ccc23)C1=O`, the IC50 in data set [1] (setting [13]) amounted to 0.34 µg/mL (≈ 1.02 µM). Further, in [2], the Activity result was “Non-toxic”. Also, the selectivity ratio in data set [3] was more than 14. In addition, the Ki (usually the equilibrium dissociation constant of an inhibitor or competing ligand from its target) in data set [8] was 2000 nM; in data set [9], 330 nM. For the same molecule, the outcome in data set [6] was inactive.
For the molecule `CC/N=C1\N(C)C(=O)/C(=C\c2c[nH]c3ccccc23)N1C`, the IC50 result in data set [1] is given as “Not Active”. Also, the Activity result in data set [2] was “Non-toxic”. The Ki in data set [8] was determined as 1700 nM; in data set [9], 3500 nM. The result in data set [6] was inactive.
Regarding `C[C@H]1CC[C@H]2C(C)(C)CCC[C@]23Oc2ccc(OC(=S)N(C)C)cc2C[C@]13C`, in [1] (setting [13]), the IC50 is 0.087 µg/mL (≈ 0.217 µM). Besides, the Activity result in [2] is “Non-toxic”. Besides, in data set [3], the selectivity ratio was more than 55. This molecule also registered an inhibition at 6.25 µg/mL in data set [7] of 100%. In addition, in data set [10], the “inhibition (INH)” value is recorded as 100% and the MIC (as a rule, the smallest concentration in the dilution series that meets the test's criterion for growth inhibition) is less than 6.25 µg/mL. The result in data set [6] was inactive.
`CN1C(=N)N/C(=C/c2c[nH]c3ccccc23)C1=O`: the IC50 entry in [1] is “Not Active”. In [2], the Activity entry is recorded as “Non-toxic”. The inhibition constant Ki entry in data set [4] and in data set [5] was “Not Active” in each case. Besides, in [6], the outcome was inactive.
`CN1C(=N)N/C(=C/c2c[nH]c3cc(Br)ccc23)C1=O`: the IC50 was found to be 1.1 µg/mL (≈ 3.45 µM) in [1] (setting [13]), 53000 nM in data set [11] and 66000 nM in data set [12]. Further, the Activity entry in [2] was “Non-toxic”. In addition, in data set [3], the selectivity ratio was more than 4.3. The inhibition constant Ki in [8] was more than 100000 nM; in data set [9], 2300 nM. The molecule also returned an inhibition in data set [8] (COS-7, concentration not given here) of 10%. Also, the result in data set [6] was inactive.
Regarding `C[C@H]1CC[C@H]2C(C)(C)CCC[C@]23Oc2ccc(O)cc2C[C@]13C` [AUREOL], in data set [1], the concentration for half-maximal inhibition (IC50) result is recorded as “Not Active”. Moreover, the Activity entry in data set [2] was “Non-toxic”. In data set [7], this molecule yielded an inhibition at 6.25 µg/mL of 31%. Also, in [10], the “inhibition (INH)” value worked out at 31% and the MIC is more than 6.25 µg/mL. Moreover, the result in data set [6] was inactive.

Source of the values: ChEMBL document CHEMBL1148114, “New antiinfective and human 5-HT2 receptor binding natural and semisynthetic compounds from the Jamaican sponge Smenospongia aurea” (J Nat Prod, 2002).
